Experimental data: ChEMBL document CHEMBL1124171, “Ergolines as selective 5-HT1 agonists” (J Med Chem, 1988)

How the values were obtained:
[1] = system: Rattus norvegicus; assay: Effect of Metergoline on the elevation of serum corticosterone, after sc administration (0 mg/kg) Metergoline pretreament; type: functional, organism-based
In short: (§1)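 Male Wistar rats (~150 g) received metergoline (3 mg/kg, ip) or no pretreatment. Drug was given sc in dilute HCl 1 h later, and rats were decapitated 1 h after that. Serum corticosterone was determined spectrofluorometrically. Results are mean ± SE, five rats/group, P < 0.05 versus the corresponding control.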

[2] = system: Rattus norvegicus; assay: Decreased accumulation of 5-hydroxytryptophan after decarboxylase inhibition in the hypothalamus of rat at a dose 0.1mg/Kg, sc; type: functional, organism-based
In short: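 Male Wistar rats (~150 g) got drug sc in dilute HCl. NSD 1015 (100 mg/kg, ip) was given 30 min after drug and 30 min before decapitation. Hypothalamic 5-HTP was measured by LC with electrochemical detection. Results are mean ± SE, five rats per treated group and six controls; significance at P < 0.01.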

[3] = system: Rattus norvegicus; assay: Effect on serotonin in rat whole brain, after sc administration (0.3 mg/kg dose) (experiment 1); type: functional, organism-based
[4] = system: Rattus norvegicus; assay: Minimum effective dose required to suppressing (MED) 5HIAA concentration in rat when administered sc; type: functional; conditions: read-out: MED
In short: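 Male Wistar rats (~150 g). Compound in dilute HCl given sc at graded doses 1 h before decapitation. Whole-brain 5-HIAA measured by LC with electrochemical detection; serum corticosterone measured spectrofluorometrically. Minimum effective dose is the lowest dose giving a significant difference from control (P < 0.05).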

[5] = system: Rattus norvegicus; assay: Effect of Metergoline on the elevation of serum corticosterone, after sc administration (0.3 mg/kg) No pretreatment; type: functional, organism-based; in short: as §1
[6] = system: Rattus norvegicus; assay: Effect on 5-hydroxyindoleacetic acid in rat whole brain, after sc administration (0.01 mg/kg dose) (experiment 2); type: functional, organism-based
In short: (§2)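 Drug was given sc in dilute HCl to male Wistar rats (~150 g), with decapitation 1 h later. Whole brains were frozen on dry ice and held at −15 °C. […] Results are mean ± SE, five rats/group, P < 0.05 versus vehicle control.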

[7] = Ratio of affinity towards 5-HT1 to 5-HT2 receptor
In short: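 Frontal cortex from male Wistar rats (140–160 g), homogenate pellet in 0.05 M Tris with 10 μM pargyline and 4 mM Ca²⁺, 250–350 μg protein/sample. 5-HT1: 2 nM [³H]-5-HT, nonspecific with 10 μM 5-HT. […] Eleven concentrations, 0.1–10 000 nM, in duplicate. IC50 from curve fitting of specific binding.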

[8] = system: Rattus norvegicus; assay: Effect on 5-hydroxyindoleacetic acid in rat whole brain, after sc administration (0.3 mg/kg dose) (experiment 1); type: functional, organism-based; in short: as §2
[9] = system: Rattus norvegicus; assay: Effect of Metergoline on the elevation of serum corticosterone, after sc administration (0.3 mg/kg) Metergoline pretreament; type: functional, organism-based; in short: as §1
[10] = system: Rattus norvegicus; assay: Effect of Metergoline on the elevation of serum corticosterone, after sc administration (0.03 mg/kg) No pretreatment; type: functional, organism-based; in short: as §1
[11] = species: Rattus norvegicus; assay: Effect of […] on the elevation of serum corticosterone at a dose 100 ug/mL PCPA pretreated; type: functional, organism-based
In short: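 Rats got p-chlorophenylalanine (300 mg/kg, ip) or no pretreatment. 24 h later, drug (0.3 mg/kg, sc, dilute HCl) or p-chloroamphetamine HCl (2.5 mg/kg, ip) was given, and rats were killed 1 h after. Serum corticosterone was measured spectrofluorometrically. Results are mean ± SE, five male Wistar rats/group.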

[12] = system: Rattus norvegicus; assay: Effect on serotonin in rat whole brain, after sc administration (0.03 mg/kg dose) (experiment 1); type: functional, organism-based; in short: as §2
[13] = system: Rattus norvegicus; assay: Effect on serotonin in rat whole brain, after sc administration (0 mg/kg dose) (experiment 1); type: functional, organism-based; in short: as §2
[14] = system: Rattus norvegicus; assay: Effect on serotonin in rat whole brain, after sc administration (0.03 mg/kg dose) (experiment 2); type: functional, organism-based
[15] = system: Rattus norvegicus; assay: Effect of Metergoline on the elevation of serum corticosterone, after sc administration (0.1 mg/kg) Metergoline pretreament; type: functional, organism-based; in short: as §1
[16] = system: Rattus norvegicus; assay: Effect of Metergoline on the elevation of serum corticosterone, after sc administration (0.1 mg/kg) No pretreatment; type: functional, organism-based; in short: as §1
[17] = system: Rattus norvegicus; assay: Effect on serotonin in rat whole brain, after sc administration (0.01 mg/kg dose) (experiment 2); type: functional, organism-based; in short: as §2
[18] = system: Rattus norvegicus; assay: Effect on serum corticosterone in serum of rats after sc administration (0 mg/kg dose) (experiment 1); type: functional, organism-based
In short: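 Male Wistar rats (~150 g) housed at 24 °C with lights 7 a.m.–7 p.m. Compound in dilute HCl given sc 1 h before decapitation. Serum corticosterone measured spectrofluorometrically, μg/100 mL. Five rats per group, mean ± SE. Significance set at P < 0.05 versus the vehicle control.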

[19] = system: Rattus norvegicus; assay: Effect of Metergoline on the elevation of serum corticosterone, after sc administration (0.03 mg/kg) Metergoline pretreament; type: functional, organism-based; in short: as §1
[20] = molecular target: Serotonin 1 (5-HT1) receptor (Rattus norvegicus, UniProt P28564+P30940+P19327+P28565); assay: Binding affinity towards 5-hydroxytryptamine 1 receptor using [3H]5-HT as a radioligand from rat frontal cortex homogenates; type: tissue-based
[21] = system: Rattus norvegicus; assay: Effect on concentration of 5HIAA in rat brain hypothalamus after 0.3 mg/kg sc administration; type: functional, organism-based; parameters: dose 0.3 mg/kg
In short: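 Male Wistar rats (~150 g) were injected sc with drug in dilute HCl and decapitated 1 h later. Hypothalamus and striatum were dissected and frozen on dry ice. […] Results are mean ± SE, five rats/group, P < 0.05.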

C[C@@H]1C=C2c3cccc4c3[C@@H](CN4)C[C@H]2N(C)C1
Serum corticosterone [1]: 6.2 µg/mL
Concentration [2]: 0.73 nM/g
Concentration [3]: 2.95 nM/g
minimal effective dose [4]: 0.03 mg/kg
Serum corticosterone [5]: 46.6 µg/mL
Concentration [6]: 2.2 nM/g
Selectivity ratio [7]: 100
Concentration [8]: 1.45 nM/g
Serum corticosterone [9]: 50.2 µg/mL
Serum corticosterone [10]: 6.5 µg/mL
Serum corticosterone [11]: 42 µg/mL
Concentration [12]: 2.8 nM/g
Concentration [13]: 2.32 nM/g
Concentration [14]: 2.77 nM/g
Serum corticosterone [15]: 46.8 µg/mL
Serum corticosterone [16]: 33.8 µg/mL
Concentration [17]: 2.67 nM/g
Concentration [18]: 4.3 nM/g
Serum corticosterone [19]: 22.1 µg/mL
IC50 [20]: 17 nM
Concentration [21]: 2.18 mg/kg
